Test [1] has as its system MIA PaCa-2. Kind of test: Inhibition of MiaPaCa2 cell proliferation. In kind it is functional, cell-based. To be noted: Homo sapiens. The method, boiled down:
(§1)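 SRB colorimetric growth assay. Exponentially growing cells were seeded so they would undergo 3-5 doublings before reaching 85% confluence. Graded compound concentrations were added 18 h later, and cells were incubated 5 days at 37 °C in 5% CO2. Cells were fixed with cold TCA for 1 h at 4 °C, stained with 0.4% SRB in 1% acetic acid, solubilized in 10 mM Tris base, and OD read at 570 nm.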

In test [2] the test system is B16. Kind of test: Inhibitory activity against B16-F1 cell line. To be noted: Mus musculus. In kind it is functional, cell-based.
For test [3], the target named is cAMP-dependent protein kinase (PKA) (Homo sapiens, UniProt P22694+P17612+P22612). The test can be described thus: Inhibition of Protein kinase A (PKA). In kind it is protein assay.
In test [4] the test system is HCT-116. Kind of test: Inhibition of HCT116 colon carcinoma cell proliferation. The test is classed as functional, cell-based. To be noted: Homo sapiens. In outline: as §1
For test [5], the target named is Protein kinase C (PKC). Kind of test: Inhibition of Protein kinase C. The test is classed as protein assay.
Test [6] concerns the target Cyclin-dependent kinase 4/cyclin D1 (Homo sapiens, UniProt P11802). The test can be described thus: Inhibitory concentration against Cyclin-dependent kinase 4-cyclin D1. The test is classed as protein-complex assay. In outline:
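CDK4/cyclin D1 came from extracts of insect cells dually infected with baculovirus vectors. Reactions were started with 4 units of enzyme, run 15 min at room temperature, and stopped with EDTA. Product was captured on GSH-Sepharose and counted by scintillation.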

The target of test [7] is Cyclin-dependent kinase 1/cyclin B (Homo sapiens, UniProt P06493). The test can be described thus: Inhibition of Cyclin-dependent kinase 1-cyclin B. The test is classed as protein-complex assay.
In test [8] the test system is NCI-H460. The test can be described thus: Inhibition of NCI-H460 cell proliferation. In kind it is functional, cell-based. As to conditions: Homo sapiens. The method, boiled down: as §1
Test [9] concerns AG1523. Kind of test: Effective concentration against normal human fibroblast cell line AG1523. The test is classed as functional, cell-based. The method, boiled down: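 Normal human foreskin fibroblasts AG1523 were seeded at a density giving confluence and contact inhibition of growth. Graded compound concentrations were added 18 h later, and cells were incubated 6 days at 37 °C in 5% CO2. Death effects were scored by SRB colorimetry: cold TCA fixation, 0.4% SRB stain, Tris base solubilization, OD at 570 nm.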

For test [10], the system named is PC-3. The test can be described thus: Inhibition of PC3 cell proliferation. In kind it is functional, cell-based. As to conditions: Homo sapiens. In outline:
as §1

The test system of test [11] is HT-1080. The test can be described thus: Inhibition of HT1080 cell proliferation. The test is classed as functional, cell-based. As to conditions: Homo sapiens. In outline: as §1
The test system of test [12] is HT-29. The test can be described thus: Inhibition of HT-29 cell proliferation. The test is classed as functional, cell-based. To be noted: Homo sapiens. In outline:
as §1

Test [13] concerns the target Cyclin-dependent kinase 2/cyclin E (Homo sapiens, UniProt P24941). Kind of test: Inhibitory concentration against Cyclin-dependent kinase 2-cyclin E. The test is classed as protein-complex assay.
Test [14] concerns the target Tyrosine-protein kinase ABL1 (Homo sapiens, UniProt P00519). Kind of test: Inhibition of c-Abl tyrosine kinase.

Cyclin-dependent kinase 4/cyclin D1, sequence (P11802 whole entry): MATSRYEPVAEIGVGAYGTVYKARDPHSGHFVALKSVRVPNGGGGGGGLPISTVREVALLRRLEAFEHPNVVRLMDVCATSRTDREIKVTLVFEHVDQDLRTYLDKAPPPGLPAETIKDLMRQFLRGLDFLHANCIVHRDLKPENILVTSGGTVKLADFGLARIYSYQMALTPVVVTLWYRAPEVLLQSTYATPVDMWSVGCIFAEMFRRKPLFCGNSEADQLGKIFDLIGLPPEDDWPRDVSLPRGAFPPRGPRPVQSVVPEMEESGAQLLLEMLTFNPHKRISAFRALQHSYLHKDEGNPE
Cyclin-dependent kinase 4/cyclin D1, sequence (P24385 whole entry, further chain): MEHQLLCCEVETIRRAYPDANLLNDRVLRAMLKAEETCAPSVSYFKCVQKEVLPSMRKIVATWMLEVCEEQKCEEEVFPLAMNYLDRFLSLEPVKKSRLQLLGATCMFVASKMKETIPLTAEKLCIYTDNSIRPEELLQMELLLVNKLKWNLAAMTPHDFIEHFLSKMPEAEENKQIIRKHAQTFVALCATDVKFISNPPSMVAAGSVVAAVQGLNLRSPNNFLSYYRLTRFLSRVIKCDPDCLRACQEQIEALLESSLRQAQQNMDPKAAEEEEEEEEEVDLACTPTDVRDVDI
Tyrosine-protein kinase ABL1, sequence (P00519 whole entry): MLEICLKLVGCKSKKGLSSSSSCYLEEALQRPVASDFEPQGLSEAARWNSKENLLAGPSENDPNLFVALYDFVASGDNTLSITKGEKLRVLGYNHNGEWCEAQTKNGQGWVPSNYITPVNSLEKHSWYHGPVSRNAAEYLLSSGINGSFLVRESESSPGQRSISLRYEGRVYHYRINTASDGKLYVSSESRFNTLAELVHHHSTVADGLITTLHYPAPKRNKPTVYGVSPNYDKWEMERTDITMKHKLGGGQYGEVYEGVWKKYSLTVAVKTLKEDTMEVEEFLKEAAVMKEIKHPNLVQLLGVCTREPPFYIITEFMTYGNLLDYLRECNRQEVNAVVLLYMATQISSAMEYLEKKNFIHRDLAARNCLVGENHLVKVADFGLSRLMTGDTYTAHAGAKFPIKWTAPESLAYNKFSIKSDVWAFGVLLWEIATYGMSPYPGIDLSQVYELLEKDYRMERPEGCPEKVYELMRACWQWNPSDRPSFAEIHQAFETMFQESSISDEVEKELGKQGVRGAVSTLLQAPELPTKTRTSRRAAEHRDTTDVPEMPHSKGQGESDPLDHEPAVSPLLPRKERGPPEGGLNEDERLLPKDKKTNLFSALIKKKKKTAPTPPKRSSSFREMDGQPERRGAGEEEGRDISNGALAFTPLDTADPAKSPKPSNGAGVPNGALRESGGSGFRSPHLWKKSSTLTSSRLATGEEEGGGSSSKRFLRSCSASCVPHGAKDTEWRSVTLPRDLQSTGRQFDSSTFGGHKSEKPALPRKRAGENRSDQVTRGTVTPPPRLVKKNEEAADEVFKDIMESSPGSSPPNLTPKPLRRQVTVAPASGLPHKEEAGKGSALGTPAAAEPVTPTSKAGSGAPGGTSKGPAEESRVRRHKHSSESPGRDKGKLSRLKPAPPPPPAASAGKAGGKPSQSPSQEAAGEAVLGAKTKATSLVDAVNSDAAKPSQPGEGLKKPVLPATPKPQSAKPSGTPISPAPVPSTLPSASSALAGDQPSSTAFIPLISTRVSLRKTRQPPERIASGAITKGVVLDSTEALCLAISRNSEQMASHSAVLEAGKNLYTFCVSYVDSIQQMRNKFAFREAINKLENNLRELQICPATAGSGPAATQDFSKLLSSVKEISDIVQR

Broadly, the IC50 is the concentration needed to halve the response being measured. What is called EC50 is the concentration giving half of the maximal effect. As to `NC(=O)Nc1cccc2c1C(=O)c1c(-c3csc(Cl)c3)n[nH]c1-2`, the IC50 in test [1] is 260 nM; in test [2], 200 nM; in test [3], > 58000 nM; in test [4] it was 130 nM; in test [5], > 58000 nM; in [6] it was 57 nM. Further, the concentration for half-maximal inhibition (IC50) is 44 nM in test [7]; 240 nM in test [8]; 690 nM in test [10]; 490 nM in test [11]; > 2900 nM in test [12]; 13 nM in [13]. The IC50 in [14] is > 60000 nM. Besides, the EC50 in [9] was > 29000 nM.

Regarding `Cn1ccc(-c2[nH]nc3c2C(=O)c2c(NC(N)=O)cccc2-3)c1`, the results for the IC50 in [4], in test [6] and in test [13] were 64 nM, 130 nM and 26 nM, respectively.

For the compound `NCC1CCN(CC(=O)Nc2cccc3c2C(=O)c2c-3n[nH]c2-c2ccc(N3CCOCC3)cc2)CC1`, the IC50 in [4] worked out at 110 nM; in test [6], 18 nM; in test [13], 26 nM.

Take `NC(=O)Nc1cccc2c1C(=O)c1c-2n[nH]c1-c1ccsc1`: the IC50 in test [4] is 360 nM; in test [6], 67 nM; in [13], 9 nM.

In the case of `NC(=O)Nc1cccc2c1C(=O)c1c-2n[nH]c1-c1cccs1`, the IC50 is 41 nM in test [4], 150 nM in test [6] and 11 nM in test [13].

Consider `CC(C)c1n[nH]c2c1C(=O)c1c(NC(=O)CN3CCC(C(N)=O)CC3)cccc1-2`, for which the IC50 in [4] was 290 nM; in test [6] it was > 1300 nM; in test [13], 21 nM.

With `Cc1ccsc1-c1[nH]nc2c1C(=O)c1c(NC(N)=O)cccc1-2`, the IC50 in [4] was determined as 140 nM; in test [6] it was 350 nM; in [13], 17 nM.

Regarding `NC(=O)C1CCN(CC(=O)Nc2cccc3c2C(=O)c2c-3n[nH]c2C2CC2)CC1`, the IC50 in [4] is 120 nM; in test [6] it was > 99 nM; in [13] it was 26 nM.

Values taken from ChEMBL document CHEMBL1136010, “Synthesis and evaluation of indenopyrazoles as cyclin-dependent kinase inhibitors. 3. Structure activity relationships at C3(1,2)” (J Med Chem, 2002).
